Measurements as given in ChEMBL document CHEMBL3272081, “Oxytocin analogues with combined high smooth muscle and negligible antidiuretic activities. Investigation of position 7 in neurohypophyseal hormones” (J Med Chem, 1976).
Calls of active or inactive are those of the source. The rule behind the calls is not given here. Bridge positions count the residues as written; N and C are the ends. Square brackets hold non-standard residues; d marks the D form. Peptide text beside a SMILES is read from it. Mpa = O=C(O)CCS

Assays:
[1] = system: Gallus gallus; test: Induction of vasodepressor activity in conscious chicken; type: functional
[2] = organism: Rattus norvegicus; test: Antidiuretic activity in rat; type: functional, Urine
Method in brief: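 Anesthetized male rats, Jeffers et al. method as modified by Sawyer. Specific activity is obtained against the USP standard using a Schild four-point design or matches. Reported as USP U/mg ± SEM, five animals per determination.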

[3] = organism: Oryctolagus cuniculus; test: Induction of oxytocic activity in rabbit assessed as milk ejection; type: functional
[4] = organism: Rattus norvegicus; test: Pressor activity in rat; type: functional
Method in brief: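 Anesthetized male rats, per the U.S. Pharmacopeia. Potency is estimated by matches, with the USP posterior pituitary standard always injected before the analogue. Before each analogue dose, several standard doses are confirmed to give reproducible, unattenuated responses. Reported as USP U/mg ± SEM, five animals.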

[5] = molecular target: T1, Oxytocin receptor (Rattus norvegicus) (UniProt P70536); test: Activity at rat oxytocin receptor in rat uterus assessed as uterotonic activity; type: tissue-based
T1 sequence (whole entry): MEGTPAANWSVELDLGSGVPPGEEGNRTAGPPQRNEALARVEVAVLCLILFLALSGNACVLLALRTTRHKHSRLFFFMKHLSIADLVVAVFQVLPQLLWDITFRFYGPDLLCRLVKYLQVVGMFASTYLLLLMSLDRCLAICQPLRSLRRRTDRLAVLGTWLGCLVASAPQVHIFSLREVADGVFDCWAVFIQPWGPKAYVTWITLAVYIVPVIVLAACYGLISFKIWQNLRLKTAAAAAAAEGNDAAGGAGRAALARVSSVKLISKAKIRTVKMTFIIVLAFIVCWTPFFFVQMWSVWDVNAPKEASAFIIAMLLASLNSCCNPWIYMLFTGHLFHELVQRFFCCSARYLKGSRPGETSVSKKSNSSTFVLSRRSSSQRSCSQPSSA
Method in brief: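 Isolated uterine horns from virgin rats in natural estrus, Holton method as modified by Munsick, bathed in Mg²⁺-free van Dyke–Hastings solution. Specific activity is derived against the USP standard by a Schild four-point design or by matches. Expressed as USP U/mg ± SEM, with at least three animals per determination.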

[6] = molecular target: T2, Oxytocin receptor (Homo sapiens) (UniProt P30559); test: Activity at oxytocin receptor (unknown origin) assessed as oxytocic activity
T2 sequence (whole entry): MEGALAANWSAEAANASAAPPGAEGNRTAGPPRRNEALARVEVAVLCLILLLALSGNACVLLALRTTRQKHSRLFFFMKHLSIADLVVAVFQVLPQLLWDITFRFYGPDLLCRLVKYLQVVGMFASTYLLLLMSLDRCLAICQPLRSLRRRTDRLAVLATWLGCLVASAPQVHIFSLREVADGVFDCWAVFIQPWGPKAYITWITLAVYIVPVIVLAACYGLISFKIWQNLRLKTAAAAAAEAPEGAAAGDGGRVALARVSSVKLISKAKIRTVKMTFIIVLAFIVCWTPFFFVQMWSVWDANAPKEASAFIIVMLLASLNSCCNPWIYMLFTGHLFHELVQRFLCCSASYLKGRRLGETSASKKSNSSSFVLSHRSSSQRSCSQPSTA

[7] = system: Rattus norvegicus; test: Induction of vasodepressor activity in anesthetized male rat at 0.5 mg
[8] = Drug metabolism in rat uterine homogenate assessed as compound inactivation after 30 mins; type: ADME, tissue-based, Uterus; conditions: read-out: Drug metabolism
[9] = Drug metabolism in rat uterine homogenate assessed as compound inactivation after 60 mins; type: ADME, tissue-based, Uterus; conditions: read-out: Drug metabolism
[10] = organism: Rattus norvegicus; test: Pressor activity in rat after 45 mins; type: functional, organism-based

Work on CC[C@H](C)[C@@H]1NC(=O)[C@H](Cc2ccc(O)cc2)NC(=O)CCSSC[C@@H](C(=O)N2CCC[C@H]2C(=O)N[C@@H](CC(C)C)C(=O)NCC(N)=O)NC(=O)[C@H](CC(N)=O)NC(=O)[C@H](CCC(N)=O)NC1=O yielded an Activity [1] of 975 USP-U/mg, an Activity [2] of 19 USP-U/mg and an Activity [3] of 541 USP-U/mg. The Activity [4] was 1.44 USP-U/mg and the Activity [5] was 803 USP-U/mg.
In the case of CC[C@H](C)[C@@H]1NC(=O)[C@H](Cc2ccc(O)cc2)NC(=O)[C@@H](N)CSSC[C@@H](C(=O)N[C@@H](C)C(=O)N[C@@H](CC(C)C)C(=O)NCC(N)=O)NC(=O)[C@H](CC(N)=O)NC(=O)[C@H](CCC(N)=O)NC1=O (H-CYIQNCALG-NH2; disulfide 1-6), the Activity [1] is reported as 4.8 USP-U/mg, the Activity [2] is reported as 0.08 USP-U/mg and the Activity [4] is reported as 0.4 USP-U/mg. For the same compound, the Activity [5] was 22 USP-U/mg.
With CC[C@H](C)[C@@H]1NC(=O)[C@H](Cc2ccc(O)cc2)NC(=O)[C@@H](N)CSSC[C@@H](C(=O)NCC(=O)N[C@@H](CC(C)C)C(=O)NCC(N)=O)NC(=O)[C@H](CC(N)=O)NC(=O)[C@H](CCC(N)=O)NC1=O (H-CYIQNCGLG-NH2; disulfide 1-6) the Activity [6] was 68 U/mg, the Activity [1] was 5.3 USP-U/mg and the Activity [2] was “<=0.01 USP-U/mg”. The Activity [7] was 25 mmHg, the Activity [3] was 224 USP-U/mg and the Activity [4] was 0.3 USP-U/mg. For the same compound, the Activity [5] was 65 USP-U/mg.
In the case of CC[C@H](C)[C@@H]1NC(=O)[C@H](Cc2ccc(O)cc2)NC(=O)CCSSC[C@@H](C(=O)N[C@@H](C)C(=O)N[C@@H](CC(C)C)C(=O)NCC(N)=O)NC(=O)[C@H](CC(N)=O)NC(=O)[C@H](CCC(N)=O)NC1=O ([Mpa]YIQNCALG-NH2; disulfide 1-6), the Activity [1] is reported as 9.8 USP-U/mg, the Activity [2] is reported as 0.17 USP-U/mg and the Activity [4] is reported as 0.5 USP-U/mg. The Activity [5] was 123 USP-U/mg.
CC[C@H](C)[C@@H]1NC(=O)[C@H](Cc2ccc(O)cc2)NC(=O)CCSSC[C@@H](C(=O)NCC(=O)N[C@@H](CC(C)C)C(=O)NCC(N)=O)NC(=O)[C@H](CC(N)=O)NC(=O)[C@H](CCC(N)=O)NC1=O ([Mpa]YIQNCGLG-NH2; disulfide 1-6) gave a metabolised at 0.5 h [8] of 3%, an Activity [1] of 17 USP-U/mg and an Activity [2] of 0.062 USP-U/mg. It also gave a metabolised at 1 h [9] of 30%, an Activity [4] of 0.5 USP-U/mg and an Activity [5] of 355 USP-U/mg.
For CC[C@H](C)[C@@H]1NC(=O)[C@H](Cc2ccc(O)cc2)NC(=O)[C@@H](N)CSSC[C@@H](C(=O)N2CCC[C@H]2C(=O)N[C@@H](CC(C)C)C(=O)NCC(N)=O)NC(=O)[C@H](CC(N)=O)NC(=O)[C@H](CCC(N)=O)NC1=O [OXYTOCIN], the Activity [1] was 507 USP-U/mg, the Activity [2] was 2.7 USP-U/mg and the Activity [10] was “Active”. It also gave an Activity [3] of 440 USP-U/mg, an Activity [4] of 3.1 USP-U/mg and an Activity [5] of 546 USP-U/mg.
